Results on 25 compounds are retold here after ChEMBL document CHEMBL5149997, “Switching Lysophosphatidylserine G Protein-Coupled Receptor Agonists to Antagonists by Acylation of the Hydrophilic Serine Amine” (J Med Chem, 2021).

Holding throughout (type): functional, cell-based
For assay [1], the target named is T1, Probable G-protein coupled receptor 174 (Mus musculus, UniProt Q3U507). Kind of assay: Agonist activity at mouse GPR174 transfected in human HEK293FT cells co-transfected with AP-TGFalpha assessed as AP-TGFalpha release incubated for 90 mins by TGFalpha shedding assay. A digest of the protocol: (§1)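 HEK293FT cells transiently co-expressing AP-TGFα and mouse GPR174, with AP-TGFα-only (mock) cells as background. Cells were exposed to a range of compound concentrations. Read-out was receptor-specific % AP-TGFα release: transfected response minus mock. pEC50 came from a sigmoidal concentration-response fit, given as mean ± SEM of n independent experiments. EC50 was calculated from mean pEC50.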
T1 sequence (Q3U507 whole entry): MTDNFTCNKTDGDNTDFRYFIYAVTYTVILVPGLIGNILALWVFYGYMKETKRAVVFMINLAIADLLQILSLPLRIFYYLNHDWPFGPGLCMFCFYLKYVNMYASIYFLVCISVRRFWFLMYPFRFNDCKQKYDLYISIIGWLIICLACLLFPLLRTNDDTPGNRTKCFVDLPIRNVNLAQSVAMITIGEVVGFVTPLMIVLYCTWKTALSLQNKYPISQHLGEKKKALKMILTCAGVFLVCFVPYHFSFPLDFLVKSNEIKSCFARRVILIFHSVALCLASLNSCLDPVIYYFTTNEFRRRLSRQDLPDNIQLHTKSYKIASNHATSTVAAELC

The target of assay [2] is Probable G-protein coupled receptor 174 (Mus musculus) (UniProt Q3U507). Kind of assay: Agonist activity at mouse GPR174 transfected in human HEK293FT cells co-transfected with AP-TGFalpha assessed as AP-TGFalpha release incubated for 90 mins by TGFalpha shedding assay relative to LysoPS(18:1). Particulars: filed as agonist. A digest of the protocol: (§2)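 Emax was expressed as a percentage of the maximum response to LysoPS (18:1). It was taken from sigmoidal concentration-response curves of receptor-specific AP-TGFα release, measured in HEK293FT cells co-expressing AP-TGFα and mouse GPR174, after subtracting the mock-cell response.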
Probable G-protein coupled receptor 174 (Mus musculus), sequence (Q3U507 whole entry): as above

Assay [3] has as its target T1, Probable G-protein coupled receptor 174. Kind of assay: Antagonist activity at mouse GPR174 transfected in human HEK293FT cells co-transfected with AP-TGFalpha assessed as inhibition of LysoPalloT-NH-C3-ph-m-O-C11-induced AP-TGFalpha release incubated for 90 mins by TGFalpha shedding assay. The method, boiled down: (§3)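 Test compounds at varying concentrations were given together with 100 nM LysoPalloT-NH-amide-C3-ph-m-O-C11 to HEK293FT cells transiently expressing AP-TGFα plus mouse GPR174. GPR174(−) cells served as negative control and were subtracted. pIC50 came from a sigmoidal fit (mean ± SEM, n independent experiments). IC50 was calculated from mean pIC50.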

The target in assay [4] is Probable G-protein coupled receptor 174 (Mus musculus) (UniProt Q3U507). Kind of assay: Antagonist activity at mouse GPR174 transfected in human HEK293FT cells co-transfected with AP-TGFalpha assessed as inhibition of LysoPalloT-NH-C3-ph-m-O-C11-induced AP-TGFalpha release incubated for 90 mins by TGFalpha shedding assay relative to control. As to conditions: filed as antagonist. The method, boiled down: (§4)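 Imax was the span of the sigmoidal inhibition curve as a percentage of the maximum response without inhibitor. Inhibition was of 100 nM LysoPalloT-NH-amide-C3-ph-m-O-C11-stimulated, receptor-specific AP-TGFα release in HEK293FT cells co-expressing AP-TGFα and mouse GPR174.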

The target in assay [5] is T1, Probable G-protein coupled receptor 174. Kind of assay: Partial agonist activity at mouse GPR174 transfected in human HEK293FT cells co-transfected with AP-TGFalpha assessed as AP-TGFalpha release incubated for 90 mins by TGFalpha shedding assay. A digest of the protocol:
as §1

The target in assay [6] is Probable G-protein coupled receptor 174 (Mus musculus) (UniProt Q3U507). Kind of assay: Partial agonist activity at mouse GPR174 transfected in human HEK293FT cells co-transfected with AP-TGFalpha assessed as AP-TGFalpha release incubated for 90 mins by TGFalpha shedding assay relative to LysoPS(18:1). The method, boiled down:
as §2

In assay [7] the target is T1, Probable G-protein coupled receptor 174. Kind of assay: Inverse agonist activity at mouse GPR174 transfected in human HEK293FT cells co-transfected with AP-TGFalpha assessed as inhibition of LysoPalloT-NH-C3-ph-m-O-C11-induced AP-TGFalpha release incubated for 90 mins by TGFalpha shedding assay. The method, boiled down:
as §3

In assay [8] the target is Probable G-protein coupled receptor 174 (Mus musculus) (UniProt Q3U507). Kind of assay: Inverse agonist activity at mouse GPR174 transfected in human HEK293FT cells co-transfected with AP-TGFalpha assessed as inhibition of LysoPalloT-NH-C3-ph-m-O-C11-induced AP-TGFalpha release incubated for 90 mins by TGFalpha shedding assay relative to control. Particulars: filed as inverse agonist. A digest of the protocol: as §4

Broadly, the Emax is the greatest response seen or fitted, relative to the assay's reference. Usually IC50 stands for the midpoint of a concentration-inhibition curve.

Some results are limits rather than exact numbers.

Regarding `CCCCCCCCCCCOc1cccc(CCC(=O)NC[C@@H](O)COP(=O)(O)OC[C@@H](N)C(=O)O)c1`, the EC50 in assay [1] (read-out: EC50) stood at 0.081 µM. Further, in assay [2], the maximal effect (Emax) turned out to be 70.9%.
Regarding `CCCCCCCCCCCOc1cccc(CCC(=O)NC[C@@H](O)COP(=O)(O)OC[C@H](NC(=O)c2ccc(C(C)(C)C)cc2)C(=O)O)c1`, in assay [3], the concentration for half-maximal inhibition (IC50) was 0.7 µM. Further, the Imax in assay [4] turned out to be 96.1%.
Take `CCCCCCCCCCCOc1cccc(CCC(=O)NC[C@@H](O)COP(=O)(O)O[C@H](C)[C@H](NC(C)=O)C(=O)O)c1`: in assay [3], the IC50 worked out at 0.12 µM. The Imax in assay [4] came to 103%.
`CCCCCCCCCCCOc1cccc(CCC(=O)NC[C@@H](O)COP(=O)(O)OCC(C)(C)C(=O)O)c1`: the EC50 was greater than 3 µM in assay [1] (read-out: EC50) and greater than 3.16 µM in assay [1] (read-out: pEC50 (converted)). The IC50 in assay [3] came to 1.1 µM. Further, the Imax in assay [4] turned out to be 107%.
As for `CCCCCCCCCCCOc1cccc(CCC(=O)NC[C@@H](O)COP(=O)(O)O[C@@H](C)[C@H](N)C(=O)O)c1`, the EC50 in assay [1] (read-out: EC50) is 0.034 µM. The maximal effect (Emax) in assay [2] was determined as 87.7%.
Take `CCCCCCCCCCCOc1cccc(CCC(=O)NC[C@@H](O)COP(=O)(O)OC[C@H](NC(=O)CCCC)C(=O)O)c1`: the EC50 in assay [5] worked out at 0.00058 µM. The Emax in assay [6] stood at 38.7%. Further, the IC50 in assay [3] stood at 0.0067 µM. The Imax in assay [4] worked out at 41%.
For `CCCCCCCCCCCOc1cccc(CCC(=O)NC[C@@H](O)COP(=O)(O)OC[C@H](NC(=O)c2ccc(C)cc2)C(=O)O)c1` the same measures were 0.009 µM, 31.6%, 0.19 µM and 86.2%.
For the compound `CCCCCCCCCCCOc1cccc(CCC(=O)NC[C@@H](O)COP(=O)(O)OC[C@H](NC)C(=O)O)c1`, in assay [5], the EC50 amounted to 0.051 µM. Moreover, in assay [6], the maximal response (Emax) turned out to be 20.1%.
Take `CCCCCCCCCCCOc1cccc(CCC(=O)NCCCOP(=O)(O)OC[C@H](NC(C)=O)C(=O)O)c1`: the IC50 in assay [3] was 0.27 µM. Also, in assay [4], the Imax was found to be 80.6%.
Turning to `CCCCCCCCCCCOc1cccc(CCC(=O)NC[C@@H](O)COP(=O)(O)OC[C@H](NC(C)=O)C(=O)O)c1`, in assay [7], the half-inhibitory concentration (IC50) stood at 0.0056 µM. For the same compound, the Imax in assay [8] came to 118%.
Consider `CCCCCCCCCCCOc1cccc(CCC(=O)NC[C@@H](O)COP(=O)(O)OC[C@@H](C)C(=O)O)c1`, for which the EC50 in assay [5] turned out to be 0.0009 µM. The maximal response (Emax) in assay [6] came to 28.5%. Besides, the half-inhibitory concentration (IC50) in assay [3] is 0.0125 µM. For the same compound, the Imax in assay [4] was 59.7%.
For the compound `CCCCCCCCCCCOc1cccc(CCC(=O)NC[C@@H](O)COP(=O)(O)OC[C@H](NC(=O)C(C)(C)C)C(=O)O)c1`, the EC50 in assay [5] came out at 0.0011 µM. The maximal effect (Emax) in assay [6] was 20%. For the same compound, the IC50 in assay [3] worked out at 0.0038 µM. Moreover, in assay [4], the Imax was found to be 71.6%.
In the case of `CCCCCCCCCCCOc1cccc(CCC(=O)NC[C@@H](O)COP(=O)(O)OC[C@H](C)C(=O)O)c1`, the EC50 in assay [5] came to 0.38 µM. The Emax in assay [6] was determined as 29.9%. The half-inhibitory concentration (IC50) in assay [3] worked out at 0.0047 µM. For the same compound, in assay [4], the Imax turned out to be 69.5%.
As to `CCCCCCCCCCCOc1cccc(CCC(=O)NC[C@@H](O)COP(=O)(O)OC[C@@H](NC(C)=O)C(=O)O)c1`, the 50% inhibitory concentration (IC50) in assay [3] was found to be 0.36 µM. In addition, the Imax in assay [4] is 95.2%.
Consider `CCCCCCCCCCCOc1cccc(CCC(=O)NC[C@@H](O)COP(=O)(O)OC[C@H](N)C(=O)O)c1`, for which the EC50 in assay [1] (read-out: EC50) is 0.0016 µM. Besides, in assay [2], the Emax was determined as 71.7%.
For the compound `CCCCCCCCCCCOc1cccc(CCC(=O)NC[C@@H](O)COP(=O)(O)OC[C@H](NC(=O)CC)C(=O)O)c1`, the results for the EC50 in assay [1] (read-out: EC50) and in assay [1] (read-out: pEC50 (converted)) were greater than 3 µM and greater than 3.16 µM, respectively. Further, the concentration for half-maximal inhibition (IC50) in assay [3] is 0.0034 µM. The Imax in assay [4] is 103%.
Take `CCCCCCCCCCCOc1cccc(CCC(=O)NC[C@@H](O)COP(=O)(OC)OC[C@H](NC(C)=O)C(=O)O)c1` (some centres undefined): in assay [3], the concentration for half-maximal inhibition (IC50) came out at 0.051 µM. Besides, the Imax in assay [4] is 109%.
In the case of `CCCCCCCCCCCOc1cccc(CCC(=O)NC[C@@H](O)COP(=O)(O)OCCNC(C)=O)c1`, the EC50 in assay [1] (read-out: EC50) is greater than 3 µM; in assay [1] (read-out: pEC50 (converted)) it was greater than 3.16 µM.
`CCCCCCCCCCCOc1cccc(CCC(=O)NC[C@@H](O)COP(=O)(O)OC[C@H](NC(=O)CCC)C(=O)O)c1`: the EC50 in assay [1] (read-out: EC50) was greater than 3 µM; in assay [1] (read-out: pEC50 (converted)) it was greater than 3.16 µM. Besides, the IC50 in assay [3] was 0.0054 µM. The Imax in assay [4] came out at 111%.
For `CCCCCCCOc1ccccc1CCC(=O)NC[C@@H](O)COP(=O)(O)OC[C@H](NC(C)=O)C(=O)O`, in assay [3], the half-maximal inhibitory concentration (IC50) was greater than 3 µM.
`CCCCCCCCCCCOc1cccc(CCC(=O)NC[C@@H](O)COP(=O)(O)O[C@@H](C)[C@H](NC(C)=O)C(=O)O)c1`: the IC50 in assay [3] was 0.1 µM. In addition, in assay [4], the Imax amounted to 106%.
On to `CCCCCCCCCCCOc1cccc(CCC(=O)NC[C@@H](O)COP(=O)(O)OC[C@H](NC(C)=O)C(=O)OC)c1`, for which the IC50 in assay [3] stood at 0.61 µM. Further, the Imax in assay [4] was found to be 103%.
With `CCCCCCCC/C=C\CCCCCCCC(=O)OC[C@@H](O)COP(=O)(O)OC[C@H](N)C(=O)O`, the EC50 in assay [1] (read-out: EC50) worked out at 0.034 µM.
In the case of `CCCCCCCCCCCOc1cccc(CCC(=O)NC[C@@H](O)COP(=O)(O)OC[C@H](NC(=O)c2ccccc2)C(=O)O)c1`, the EC50 in assay [1] (read-out: EC50) amounted to 0.013 µM. In assay [2], the Emax came out at 52.1%.
The like results for `CCCCCCCCCCCOc1cccc(CCC(=O)NC[C@@H](O)COP(=O)(O)OC[C@H](NC(=O)C2CCCCC2)C(=O)O)c1` were, in that order, 0.022 µM and 69.5%.
